# Values joined by “and” are separate entries in the source; they are usually repeats but may differ in a detail not shown here. Equal values may be shown once.
# Test system: U2OS
# Experiment: Multiplex assay against U2OS
# Type: toxicity, cell-based
# Details: human, number of replicates 2
# Summary of the method: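 On a CQ1 microscope at 37°C and 5% CO2, live cells were imaged after compound addition. They had been stained at seeding with Hoechst33342, BioTracker Green Microtubule Cytoskeleton Dye, MitoTracker Red and Annexin V Alexa Fluor 680. CellPathfinder machine-learning gating assigned cells to Hoechst high-intensity objects or normal cells, normal cells to healthy, pyknosed or fragmented nuclei, and pyknosed cells to mitotic or apoptotic. Tubulin, mitochondrial-mass and membrane-permeability phenotypes are per cents of healthy-nucleus cells.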
# [1] = 12 h, 1 µM, compound concentration 1 uM
# [2] = 12 h, 10 µM, compound concentration 10 uM
# [3] = 24 h, 1 µM, compound concentration 1 uM
# [4] = 24 h, 10 µM, compound concentration 10 uM
# [5] = 48 h, 1 µM, compound concentration 1 uM
# [6] = 48 h, 10 µM, compound concentration 10 uM
compound,measurement,setting,value
COc1nc2ccc([C@@](O)(c3ccc(Cl)cc3)c3cncn3C)cc2c(Cl)c1Cc1ccc(-n2cccn2)cc1 [JNJ-53721590],Population Healthy Nuclei (%),[1],56% and 85%
same,Population Hoechst High Intensity Objects (%),[1],0%
same,Population Membrane Permeable-Phenotype (%),[1],5% and 1%
same,Population Mitochondria Different-Phenotype (%),[1],0% and 20%
same,Population Normal (%),[1],100%
same,Population Pyknosed Nuclei (%),[1],16% and 10%
same,Population Tubulin-Different-Phenotype (%),[1],23% and 37%
same,Population Apoptotic (%),[2],74% and 57%
same,Population Fragmented Nuclei (%),[2],2% and 12%
same,Population Healthy Nuclei (%),[2],82% and 74%
same,Population Hoechst High Intensity Objects (%),[2],0%
same,Population Membrane Permeable-Phenotype (%),[2],29% and 21%
same,Population Mitochondria Different-Phenotype (%),[2],28% and 56%
same,Population Mitotic Cells (%),[2],25% and 42%
same,Population Normal (%),[2],99% and 100%
same,Population Pyknosed Nuclei (%),[2],14% and 12%
same,Population Tubulin-Different-Phenotype (%),[2],89% and 97%
same,Population Apoptotic (%),[3],50% and 62%
same,Population Fragmented Nuclei (%),[3],20% and 0%
same,Population Healthy Nuclei (%),[3],45% and 85%
same,Population Hoechst High Intensity Objects (%),[3],0%
same,Population Membrane Permeable-Phenotype (%),[3],0% and 1%
same,Population Mitochondria Different-Phenotype (%),[3],6% and 17%
same,Population Mitotic Cells (%),[3],50% and 37%
same,Population Normal (%),[3],100% and 99%
same,Population Pyknosed Nuclei (%),[3],34% and 13%
same,Population Tubulin-Different-Phenotype (%),[3],25% and 42%
same,Population Apoptotic (%),[4],79% and 36%
same,Population Fragmented Nuclei (%),[4],3% and 12%
same,Population Healthy Nuclei (%),[4],78% and 64%
same,Population Hoechst High Intensity Objects (%),[4],0%
same,Population Membrane Permeable-Phenotype (%),[4],34% and 35%
same,Population Mitochondria Different-Phenotype (%),[4],43% and 54%
same,Population Normal (%),[4],99% and 100%
same,Population Pyknosed Nuclei (%),[4],18% and 22%
same,Population Tubulin-Different-Phenotype (%),[4],93%
same,Population Apoptotic (%),[5],70% and 81%
same,Population Healthy Nuclei (%),[5],86% and 54%
same,Population Hoechst High Intensity Objects (%),[5],0%
same,Population Mitochondria Different-Phenotype (%),[5],9% and 13%
same,Population Mitotic Cells (%),[5],29% and 18%
same,Population Normal (%),[5],99% and 100%
same,Population Pyknosed Nuclei (%),[5],10% and 26%
same,Population Apoptotic (%),[6],64% and 85%
same,Population Healthy Nuclei (%),[6],47% and 65%
same,Population Hoechst High Intensity Objects (%),[6],0%
same,Population Membrane Permeable-Phenotype (%),[6],57% and 47%
same,Population Mitochondria Different-Phenotype (%),[6],48% and 34%
same,Population Mitotic Cells (%),[6],35% and 14%
same,Population Normal (%),[6],100% and 99%
same,Population Pyknosed Nuclei (%),[6],24% and 26%
same,Population Tubulin-Different-Phenotype (%),[6],96% and 90%
C[C@@H](OC[C@@]1(c2ccccc2)CC[C@]2(CCC(=O)N2)CN1)c1cc(C(F)(F)F)cc(C(F)(F)F)c1 [ROLAPITANT],Population Apoptotic (%),[1],20% and 40%
same,Population Fragmented Nuclei (%),[1],11% and 3%
same,Population Healthy Nuclei (%),[1],73% and 86%
same,Population Hoechst High Intensity Objects (%),[1],0%
same,Population Membrane Permeable-Phenotype (%),[1],4% and 1%
same,Population Mitochondria Different-Phenotype (%),[1],0%
same,Population Mitotic Cells (%),[1],80% and 59%
same,Population Normal (%),[1],100%
same,Population Pyknosed Nuclei (%),[1],14% and 9%
same,Population Tubulin-Different-Phenotype (%),[1],76% and 86%
same,Population Apoptotic (%),[2],37% and 50%
same,Population Healthy Nuclei (%),[2],85% and 71%
same,Population Hoechst High Intensity Objects (%),[2],0%
same,Population Membrane Permeable-Phenotype (%),[2],1% and 5%
same,Population Mitochondria Different-Phenotype (%),[2],0% and 5%
same,Population Mitotic Cells (%),[2],62% and 50%
same,Population Normal (%),[2],99% and 100%
same,Population Pyknosed Nuclei (%),[2],8% and 7%
same,Population Tubulin-Different-Phenotype (%),[2],87% and 30%
same,Population Apoptotic (%),[3],100% and 52%
same,Population Fragmented Nuclei (%),[3],7% and 2%
same,Population Healthy Nuclei (%),[3],90% and 87%
same,Population Hoechst High Intensity Objects (%),[3],0%
same,Population Membrane Permeable-Phenotype (%),[3],0% and 1%
same,Population Mitochondria Different-Phenotype (%),[3],0% and 1%
same,Population Normal (%),[3],100%
same,Population Pyknosed Nuclei (%),[3],2% and 9%
same,Population Tubulin-Different-Phenotype (%),[3],77% and 90%
same,Population Apoptotic (%),[4],48% and 50%
same,Population Healthy Nuclei (%),[4],89% and 77%
same,Population Hoechst High Intensity Objects (%),[4],0%
same,Population Membrane Permeable-Phenotype (%),[4],0% and 3%
same,Population Mitochondria Different-Phenotype (%),[4],0% and 3%
same,Population Mitotic Cells (%),[4],51% and 50%
same,Population Normal (%),[4],99% and 100%
same,Population Pyknosed Nuclei (%),[4],7% and 5%
same,Population Tubulin-Different-Phenotype (%),[4],91% and 35%
same,Population Apoptotic (%),[5],40% and 48%
same,Population Fragmented Nuclei (%),[5],5% and 1%
same,Population Healthy Nuclei (%),[5],87% and 92%
same,Population Hoechst High Intensity Objects (%),[5],0%
same,Population Membrane Permeable-Phenotype (%),[5],1%
same,Population Mitochondria Different-Phenotype (%),[5],0%
same,Population Mitotic Cells (%),[5],60% and 51%
same,Population Normal (%),[5],100% and 99%
same,Population Pyknosed Nuclei (%),[5],6% and 5%
same,Population Tubulin-Different-Phenotype (%),[5],87% and 91%
same,Population Apoptotic (%),[6],48% and 28%
same,Population Fragmented Nuclei (%),[6],2% and 7%
same,Population Healthy Nuclei (%),[6],90% and 78%
same,Population Hoechst High Intensity Objects (%),[6],0%
same,Population Membrane Permeable-Phenotype (%),[6],0% and 4%
same,Population Mitochondria Different-Phenotype (%),[6],0% and 4%
same,Population Mitotic Cells (%),[6],51% and 71%
same,Population Normal (%),[6],100%
same,Population Pyknosed Nuclei (%),[6],6% and 13%
CCCN(CCc1cccs1)[C@H]1CCc2c(O)cccc2C1 [ROTIGOTINE],Population Apoptotic (%),[1],46% and 66%
same,Population Fragmented Nuclei (%),[1],6% and 13%
same,Population Healthy Nuclei (%),[1],84% and 76%
same,Population Hoechst High Intensity Objects (%),[1],0%
same,Population Mitochondria Different-Phenotype (%),[1],0%
same,Population Mitotic Cells (%),[1],53% and 33%
same,Population Normal (%),[1],100%
same,Population Pyknosed Nuclei (%),[1],9% and 10%
same,Population Tubulin-Different-Phenotype (%),[1],86% and 34%
same,Total Cell Count,[1],30
same,Population Apoptotic (%),[2],62% and 50%
same,Population Healthy Nuclei (%),[2],84% and 60%
same,Population Hoechst High Intensity Objects (%),[2],0%
same,Population Membrane Permeable-Phenotype (%),[2],4% and 13%
same,Population Mitochondria Different-Phenotype (%),[2],1% and 0%
same,Population Mitotic Cells (%),[2],37% and 50%
same,Population Normal (%),[2],100%
same,Population Pyknosed Nuclei (%),[2],11% and 15%
same,Population Apoptotic (%),[3],57% and 80%
same,Population Fragmented Nuclei (%),[3],1% and 6%
same,Population Healthy Nuclei (%),[3],89% and 82%
same,Population Hoechst High Intensity Objects (%),[3],0%
same,Population Membrane Permeable-Phenotype (%),[3],2%
same,Population Mitochondria Different-Phenotype (%),[3],0%
same,Population Mitotic Cells (%),[3],42% and 20%
same,Population Normal (%),[3],100%
same,Population Pyknosed Nuclei (%),[3],8% and 10%
same,Population Tubulin-Different-Phenotype (%),[3],88% and 39%
same,Population Apoptotic (%),[4],48% and 66%
same,Population Healthy Nuclei (%),[4],83% and 75%
same,Population Hoechst High Intensity Objects (%),[4],0%
same,Population Membrane Permeable-Phenotype (%),[4],0% and 9%
same,Population Mitochondria Different-Phenotype (%),[4],1% and 2%
same,Population Mitotic Cells (%),[4],51% and 33%
same,Population Normal (%),[4],100%
same,Population Pyknosed Nuclei (%),[4],13% and 10%
same,Population Tubulin-Different-Phenotype (%),[4],62% and 46%
same,Population Apoptotic (%),[5],35% and 83%
same,Population Healthy Nuclei (%),[5],90% and 76%
same,Population Hoechst High Intensity Objects (%),[5],0% and 1%
same,Population Membrane Permeable-Phenotype (%),[5],1% and 6%
same,Population Mitochondria Different-Phenotype (%),[5],0% and 4%
same,Population Normal (%),[5],99% and 98%
same,Population Pyknosed Nuclei (%),[5],6% and 9%
same,Population Tubulin-Different-Phenotype (%),[5],93% and 35%
same,Population Apoptotic (%),[6],66% and 57%
same,Population Fragmented Nuclei (%),[6],8% and 2%
same,Population Healthy Nuclei (%),[6],75% and 90%
same,Population Hoechst High Intensity Objects (%),[6],0%
same,Population Membrane Permeable-Phenotype (%),[6],6% and 1%
same,Population Mitochondria Different-Phenotype (%),[6],3% and 0%
same,Population Mitotic Cells (%),[6],33% and 42%
same,Population Normal (%),[6],100% and 99%
same,Population Pyknosed Nuclei (%),[6],15% and 6%
same,Population Tubulin-Different-Phenotype (%),[6],62% and 78%
CC(C)N(CCCCOCC(=O)NS(C)(=O)=O)c1cnc(-c2ccccc2)c(-c2ccccc2)n1 [SELEXIPAG],Population Apoptotic (%),[1],100% and 38%
same,Population Fragmented Nuclei (%),[1],14% and 4%
same,Population Healthy Nuclei (%),[1],76% and 84%
same,Population Hoechst High Intensity Objects (%),[1],0%
same,Population Membrane Permeable-Phenotype (%),[1],0% and 1%
same,Population Mitochondria Different-Phenotype (%),[1],6% and 0%
same,Population Normal (%),[1],100% and 99%
same,Population Pyknosed Nuclei (%),[1],9% and 11%
same,Population Tubulin-Different-Phenotype (%),[1],81% and 85%
same,Population Apoptotic (%),[2],33% and 45%
same,Population Fragmented Nuclei (%),[2],11% and 3%
same,Population Healthy Nuclei (%),[2],82% and 88%
same,Population Hoechst High Intensity Objects (%),[2],0%
same,Population Membrane Permeable-Phenotype (%),[2],2% and 1%
same,Population Mitochondria Different-Phenotype (%),[2],0%
same,Population Mitotic Cells (%),[2],66% and 54%
same,Population Normal (%),[2],100% and 99%
same,Population Pyknosed Nuclei (%),[2],6% and 8%
same,Population Tubulin-Different-Phenotype (%),[2],97% and 87%
same,Population Apoptotic (%),[3],50% and 46%
same,Population Fragmented Nuclei (%),[3],5% and 2%
same,Population Healthy Nuclei (%),[3],88% and 89%
same,Population Hoechst High Intensity Objects (%),[3],0%
same,Population Membrane Permeable-Phenotype (%),[3],3% and 1%
same,Population Mitochondria Different-Phenotype (%),[3],0%
same,Population Mitotic Cells (%),[3],50% and 53%
same,Population Normal (%),[3],100%
same,Population Pyknosed Nuclei (%),[3],5% and 8%
same,Population Tubulin-Different-Phenotype (%),[3],84% and 91%
same,Population Apoptotic (%),[4],75% and 46%
same,Population Healthy Nuclei (%),[4],73% and 89%
same,Population Hoechst High Intensity Objects (%),[4],0%
same,Population Membrane Permeable-Phenotype (%),[4],0% and 1%
same,Population Mitochondria Different-Phenotype (%),[4],0%
same,Population Mitotic Cells (%),[4],25% and 53%
same,Population Normal (%),[4],100% and 99%
same,Population Pyknosed Nuclei (%),[4],6%
same,Population Tubulin-Different-Phenotype (%),[4],100% and 94%
same,Population Apoptotic (%),[5],22% and 50%
same,Population Healthy Nuclei (%),[5],67% and 94%
same,Population Hoechst High Intensity Objects (%),[5],0%
same,Population Membrane Permeable-Phenotype (%),[5],0% and 1%
same,Population Mitochondria Different-Phenotype (%),[5],0%
same,Population Mitotic Cells (%),[5],77% and 50%
same,Population Normal (%),[5],100%
same,Population Tubulin-Different-Phenotype (%),[5],85% and 93%
same,Population Apoptotic (%),[6],36% and 56%
same,Population Fragmented Nuclei (%),[6],6% and 4%
same,Population Healthy Nuclei (%),[6],83% and 90%
same,Population Hoechst High Intensity Objects (%),[6],0%
same,Population Membrane Permeable-Phenotype (%),[6],1%
same,Population Mitochondria Different-Phenotype (%),[6],0%
same,Population Mitotic Cells (%),[6],63% and 43%
same,Population Normal (%),[6],100% and 99%
same,Population Pyknosed Nuclei (%),[6],9% and 4%
same,Population Tubulin-Different-Phenotype (%),[6],97% and 94%

# From ChEMBL document CHEMBL5303300, “EUbOPEN Chemogenomics Library - Multiplex” (2023)
